Results taken from ChEMBL document CHEMBL3997837, “Potent covalent inhibitors of bacterial urease identified by activity-reactivity profiling” (Bioorg Med Chem Lett, 2017).
Counter-ions that a name gives are not always drawn. Calls of active or inactive are those of the source. The calls are words filed in the database; no cut-off is given here.

Legend:
[1] = test system: Sporosarcina pasteurii; test: Reversible inhibition of Sporosarcina pasteurii CCM 2056 urease assessed as reduction in ammonia production by measuring recovery of enzyme activity at 10 times IC50 preincubated for 60 mins followed by 100-fold dilution in to PBS containing urea as substrate by Berthelot colorimetric assay relative to control; set-up: Activity: scale not given: the % may be the effect or the level left
[2] = Inhibition of Proteus mirabilis 543 urease at pH 5.5 assessed as reduction in ammonia production using urea as substrate preincubated for 120 mins followed by substrate addition measured after 15 mins by NaOH-hypochlorite method
Summary of the method: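 Intact Proteus mirabilis cells were preincubated with inhibitors in PBS for 2 h, then tested at pH 5.5, matching urine acidity, with 5 mM urea. IC50 was determined.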

[3] = Cytotoxicity against mouse BALB/3T3 cells assessed as inhibition of cell proliferation at 100 uM after 72 hrs by SRB assay relative to control; type: cell-based
Summary of the method: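 Mouse BALB/3T3 cells were tested by SRB assay at a single concentration of 100, with the result given as percent inhibition of proliferation.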

[4] = Glutathione reactivity in pH 7.4 PBS measured after 6 to 36 hrs in presence of 1.375 mmol GSH by DTNB reagent based spectrophotometric method
Summary of the method: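 Glutathione served as a model reactive-thiol compound. Unreacted GSH was quantified spectrophotometrically by a modified Ellman method, and reaction progress was followed over time up to 36 h.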

[5] = Inhibition of Sporosarcina pasteurii CCM 2056 urease assessed as reduction in ammonia production by measuring initial state enzyme-inhibitor complex using urea as substrate measured for 120 mins by phenol-hypochlorite method
[6] = Inhibition of Sporosarcina pasteurii CCM 2056 urease assessed as reduction in ammonia production using urea as substrate measured for 120 mins by phenol-hypochlorite method
[7] = test system: Proteus mirabilis; test: Inhibition of Proteus mirabilis 543 urease at pH 5.5 assessed as reduction in ammonia production using urea as substrate followed by substrate addition by NaOH-hypochlorite method; settings: TDE = time-dependent effect
[8] = Inhibition of Proteus mirabilis 543 urease at pH 5.5 assessed as reduction in ammonia production using urea as substrate measured after 15 mins by NaOH-hypochlorite method
Summary of the method: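 Intact Proteus mirabilis cells were tested at pH 5.5, matching physiological urine, with 5 mM urea. Inhibitors were added without preincubation, and IC50 was determined.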

[9] = Inhibition of Sporosarcina pasteurii CCM 2056 urease assessed as reduction in ammonia production by measuring steady state enzyme-inhibitor complex using urea as substrate measured for 120 mins by phenol-hypochlorite method
[10] = test system: Sporosarcina pasteurii; test: Competitive inhibition of Sporosarcina pasteurii CCM 2056 urease assessed as reduction in ammonia production preincubated with enzyme followed by addition of varying levels of urea as substrate measured for 120 mins by Lineweaver-Burk plot analysis
[11] = test system: Sporosarcina pasteurii; test: Time-dependent Sporosarcina pasteurii CCM 2056 urease assessed as reduction in ammonia production using urea as substrate by phenol-hypochlorite method
[12] = test system: BALB/3T3; test: Cytotoxicity against mouse BALB/3T3 cells assessed as reduction in cell proliferation after 72 hrs by SRB assay; type: cell-based; settings: balb/3t3, 72 h
Summary of the method: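 Mouse BALB/3T3 fibroblasts were scored by SRB assay, with cytotoxicity given as LC50 values.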

[13] = Glutathione reactivity up to 15 mins in presence of 10 mM GSH by 1H NMR analysis

Compound | Activity [1] [%] | mode of inhibition [10] | Ki ([5]; read-out: Ki) [µM] | TDI [11] | Ki ([6]; read-out: Ki) [µM] | Ki ([9]; read-out: Ki) [µM] | further results
CCOC(=O)/C=C/c1ccccc1 [ETHYL CINNAMATE] | – | – | – | – | – | – | inhibition [1]: inactive; IC50 [2]: Not Active; inhibition at 72 h, 100 µM [3]: 29.1%; K [4]: 1.21e-05 M⁻¹ s⁻¹; log K [4]: -3.14; Ki [5]: Not Active; Ki [6]: Not Active; inhibition [7]: Tde; IC50 [8]: Not Active; Ki [9]: Not Active
CCOC(=O)/C=C/C(=O)c1ccccc1 | 30.2 | Active | 29.2 | Active | 3.96 | 1.21 | LC50 [12]: 24.5 µM; K [4]: 2.18 M⁻¹ s⁻¹; log K [4]: 2.12
CCOC(=O)/C=C/c1ccc(C)cc1 | – | – | – | – | – | – | inhibition [1]: inactive; Ki [5]: Not Active; Ki [6]: Not Active; Ki [9]: Not Active
COC(=O)/C=C(\CC(=O)OC)C(=O)OC | 31.5 | Active | – | Active | 5.21 | – | –
O=C(O)/C=C\C(=O)O [MALEIC ACID] | – | – | – | – | – | – | inhibition [1]: inactive; Ki [5]: Not Active; Ki [6]: Not Active; Ki [9]: Not Active
O=C1C=CCC1 | 15.3 | Active | 11.2 | Active | 0.291 | 0.232 | LC50 [12]: 86.5 µM; K [4]: 0.487 M⁻¹ s⁻¹; log K [4]: 1.5
N#C/C=C/C1=CC(=O)CCC1 | 27.2 | Active | 55.1 | Active | 0.784 | 0.931 | –
C#CC(=O)O [PROPIOLIC ACID] | 40.9 | Active | 729 | Active | 44.4 | 43.5 | –
CC(=O)/C=C/C1=CC(=O)CCC1 | 38.8 | Active | 205 | Active | 21.2 | 21.3 | –
C=C=CC(=O)NCc1ccccc1 | – | – | – | – | – | – | inhibition [1]: inactive; Ki [5]: Not Active; Ki [6]: Not Active; Ki [9]: Not Active
CC(=O)NO [ACETOHYDROXAMIC ACID] | 29.1 | – | – | – | 3.3 | – | IC50 ([2]; read-out: IC50): 91.4 µM; IC50 ([8]; read-out: IC50): 169 µM
COC(=O)C#CC(=O)OC | 9.2 | Active | 0.973 | Active | 0.00977 | 0.0124 | LC50 [12]: 29.8 µM; K [4]: 6.47 M⁻¹ s⁻¹; log K [4]: 2.59; Drug metabolism [13]: Metabolite detected
O=C(O)/C=C(\CC(=O)O)C(=O)O [ACONITIC ACID] | 33.8 | Active | – | Active | 6.13 | – | –
O=C1C=CCCC1 | 27.2 | Active | 22.8 | Active | 0.766 | 0.267 | inhibition at 72 h, 100 µM [3]: 29.8%; K [4]: 0.37 M⁻¹ s⁻¹; log K [4]: 1.35
CC#CC(=O)O | 47.4 | Active | 1130 | Active | 109 | 97.5 | –
COC(=O)/C=C\C(=O)OC [DIMETHYL MALEATE] | – | – | – | – | – | – | inhibition [1]: inactive; Ki [5]: Not Active; Ki [6]: Not Active; Ki [9]: Not Active
C#CC(=O)OC | 41.5 | Active | 804 | Active | 46 | 50.5 | –
COC(=O)/C=C/C(=O)OC [DIMETHYL FUMARATE] | 36.8 | Active | 311 | Active | 21.3 | 21.7 | LC50 [12]: 39.7 µM; K [4]: 2.62 M⁻¹ s⁻¹; log K [4]: 2.2; Drug metabolism [13]: Metabolite detected
CCOC(=O)C#CC(=O)OCC | 8.8 | Active | 0.852 | Active | 0.0102 | 0.00744 | –
CCC(C)OC(=O)/C=C/C(=O)OC(C)CC (configuration not stated) | 46 | Active | 907 | Active | 64.2 | 59.2 | –
CC(C)OC(=O)/C=C/C(=O)OC(C)C | 41.2 | Active | 678 | Active | 42.4 | 38.6 | –
CC#CC(=O)OCC | 47.3 | Active | 1270 | Active | 126 | 117 | –
CCCCOC(=O)/C=C/C(=O)OCCCC | 45.1 | Active | 847 | Active | 53.7 | 66.7 | –
O=C(O)/C=C/C1=CC(=O)CCC1 | 38.1 | Active | 189 | Active | 17.8 | 19.5 | –

Second part, led by results:

Activity [1] [%] | mode of inhibition [10] | Ki ([5]; read-out: Ki) [µM] | TDI [11] | Ki ([6]; read-out: Ki) [µM] | Ki ([9]; read-out: Ki) [µM] | Compound | further results
34.3 | Active | 21.7 | Active | 11.1 | 12 | CCOC(=O)/C=C/C(=O)OCC | –
39.2 | Active | 584 | Active | 37.1 | 40.3 | O=C(O)C#Cc1ccccc1 | –
45.6 | Active | 888 | Active | 52.4 | 59.1 | CCOC(=O)/C=C/C(=O)O [ETHYL FUMARATE] | –
21.5 | Active | 26.8 | Active | 0.592 | 0.493 | O=C1C=C(/C=C/C(=O)c2ccccc2)CCC1 | –
44.7 | Active | 814 | Active | 52.3 | 47.1 | CCOC(=O)C#Cc1ccccc1 | –
16.7 | Active | 16.7 | Active | 0.285 | 0.316 | COC(=O)/C=C/C1=CC(=O)CC1 | inhibition at 72 h, 100 µM [3]: 35.2%; K [4]: 0.166 M⁻¹ s⁻¹; log K [4]: 0.998
32.7 | Active | 77.1 | Active | 6.36 | 6.64 | Cc1ccc(C(=O)/C=C/C(=O)O)cc1 | inhibition at 72 h, 100 µM [3]: 31.3%; K [4]: 0.333 M⁻¹ s⁻¹; log K [4]: 1.3
35.8 | Active | 323 | Active | 11.9 | 15.7 | O=C(O)/C=C/c1ccc([N+](=O)[O-])cc1 | –
29.1 | Active | 162 | Active | 2.52 | 2.27 | C=C=CC(=O)OCC | –
8.9 | Active | 32.8 | Active | 0.0928 | 0.113 | CCOC(=O)/C=C/C(=O)C(=O)OCC | –
39.3 | Active | 425 | Active | 22.1 | 25.7 | CCOC(=O)/C=C/C(=O)OC(C)(C)C | –
– | Active | – | – | – | – | CCOC(=O)/C=C/c1ccc([N+](=O)[O-])cc1 | inhibition [1]: inactive; Ki [5]: Not Active; Ki [6]: Not Active; Ki [9]: Not Active
39.9 | Active | 633 | Active | 34.2 | 32.2 | Cc1ccc(/C=C/C(=O)O)cc1 | –
23.6 | Active | 46.5 | Active | 0.694 | 0.766 | COC(=O)/C=C/C1=CC(=O)CCC1 | K [4]: 0.0703 M⁻¹ s⁻¹; log K [4]: 0.63
